In assay [1] the test system is Escherichia coli. In words: Antimicrobial activity against Escherichia coli MI1443 harboring A77V and P167S mutations in beta lactamase CTX-M-10 by E-test. It is filed as functional. A digest of the protocol:
(§1)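 E-test MICs on E. coli MI1443 carrying artificial blaCTX-M derivatives. Each gene was cloned into pBGS18– at EcoRI/PstI, transformed into MI1443, selected with kanamycin 50 µg/ml, and sequenced to confirm the mutation. Agents: cefotaxime, ceftazidime, cefepime, cefuroxime, amoxicillin-clavulanate.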

Assay [2] has as its system Escherichia coli. In words: Antimicrobial activity against Escherichia coli GB20 harboring P167S mutation in beta lactamase CTX-M-10 by broth microdilution method. It is filed as functional.
Assay [3] concerns Escherichia coli. In words: Antimicrobial activity against Escherichia coli GB20 harboring V27A, Q38R, A77V, P167S mutation in beta lactamase CTX-M-3 by broth microdilution method. It is filed as functional.
Assay [4] relates to Escherichia coli. In words: Antimicrobial activity against beta lactamase CTX-M-10 producing Escherichia coli GB20 by broth microdilution method. It is filed as functional.
Assay [5] has as its system Escherichia coli. In words: Antimicrobial activity against Escherichia coli GB20 harboring V27A, Q38R, P167S mutation in beta lactamase CTX-M-3 by broth microdilution method. The assay is classed as functional.
The subject of assay [6] is Escherichia coli. In words: Antimicrobial activity against beta lactamase CTX-M-10 producing Escherichia coli MI1443 by broth microdilution.
Assay [7] concerns Escherichia coli. In words: Antimicrobial activity against Escherichia coli MI1443 harboring A77V and D240G mutations in beta lactamase CTX-M-10 by E-test. The assay is classed as functional. In a few lines:
as §1

Assay [8] concerns Escherichia coli. In words: Antimicrobial activity against Escherichia coli MI1443 harboring A77V mutation in beta lactamase CTX-M-10 by E-test. It is filed as functional. A digest of the protocol: (§2)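 MICs by E-test. Host is E. coli MI1443 carrying an artificial blaCTX-M derivative made by PCR and cloned into pBGS18- (EcoRI/PstI). Transformants were selected on kanamycin 50 µg/ml and the mutation was confirmed by sequencing. Agents tested: cefotaxime, ceftazidime, cefepime, cefuroxime and amoxicillin-clavulanate.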

Assay [9] concerns Escherichia coli. In words: Antimicrobial activity against Escherichia coli MI1443 harboring V27A, Q38R, P167S and D240G mutations in beta lactamase CTX-M-3 by E-test. The assay is classed as functional. A digest of the protocol:
as §2

Assay [10] has as its system Escherichia coli. In words: Antimicrobial activity against Escherichia coli MI1443 harboring V27A, Q38R, N106S mutations in beta lactamase CTX-M-3 by E-test. The assay is classed as functional. A digest of the protocol:
as §2

For assay [11], the system named is Escherichia coli. In words: Antimicrobial activity against Escherichia coli MI1443 harboring N106S and P167S mutations in beta lactamase CTX-M-10 by E-test. The assay is classed as functional. A digest of the protocol: as §1
Assay [12] deals with Escherichia coli. In words: Antimicrobial activity against Escherichia coli MI1443 harboring N106S mutation in beta lactamase CTX-M-10 by E-test. The assay is classed as functional. In a few lines:
as §1

The test system of assay [13] is Escherichia coli. In words: Antimicrobial activity against Escherichia coli GB20 harboring V27A, Q38R, A77V, N114D, A140S, D288N mutations in beta lactamase CTX-M-1 by broth microdilution method. It is filed as functional.
The subject of assay [14] is Escherichia coli. In words: Antimicrobial activity against Escherichia coli MI1443 harboring V27A and Q38R mutations in beta lactamase CTX-M-10 by E-test. It is filed as functional. A digest of the protocol: as §1
In assay [15] the test system is Escherichia coli. In words: Antimicrobial activity against Escherichia coli GB20 harboring V27A, Q38R, A77V, N114D, A140S, P167T, D288N mutations in beta lactamase CTX-M-1 by broth microdilution method. It is filed as functional.
In assay [16] the test system is Escherichia coli. In words: Antimicrobial activity against Escherichia coli MI1443 harboring V27A, Q38R, A77V, N114D, A140S, D240G, D288N mutations in beta lactamase CTX-M-32 by broth microdilution method. It is filed as functional.
For assay [17], the system named is Escherichia coli. In words: Antimicrobial activity against Escherichia coli MI1443 harboring V27A, Q38R, A77V and D240G mutations in beta lactamase CTX-M-3 by E-test. The assay is classed as functional. A digest of the protocol:
as §1

The test system of assay [18] is Escherichia coli. In words: Antimicrobial activity against Escherichia coli MI1443 harboring N106S and D240G mutations in beta lactamase CTX-M-10 by E-test. The assay is classed as functional. A digest of the protocol:
as §1

The test system of assay [19] is Escherichia coli. In words: Antimicrobial activity against Escherichia coli MI1443 harboring P167S and D240G mutations in beta lactamase CTX-M-10 by E-test. It is filed as functional. A digest of the protocol: as §2
For assay [20], the system named is Escherichia coli. In words: Antimicrobial activity against Escherichia coli MI1443 harboring V27A, Q38R, N106S and P167S mutations in beta lactamase CTX-M-3 by E-test. The assay is classed as functional. In a few lines: as §2
The test system of assay [21] is Escherichia coli. In words: Antimicrobial activity against Escherichia coli MI1443 harboring V27A, Q38R, A77V mutations in beta lactamase CTX-M-3 by E-test. It is filed as functional. A digest of the protocol:
as §2

Assay [22] concerns Escherichia coli. In words: Antimicrobial activity against Escherichia coli GB20 harboring D240G mutation in beta lactamase CTX-M-10 by broth microdilution method. It is filed as functional.
For assay [23], the system named is Escherichia coli. In words: Antimicrobial activity against Escherichia coli GB20 harboring V27A, Q38R mutations in beta lactamase CTX-3 by broth microdilution method. The assay is classed as functional.
Assay [24] concerns Escherichia coli. In words: Antimicrobial activity against Escherichia coli MI1443 harboring V27A, Q38R, N106S and D240G mutations in beta lactamase CTX-M-3 by E-test. The assay is classed as functional. In a few lines:
as §1

Assay [25] concerns Escherichia coli. In words: Antimicrobial activity against Escherichia coli MI1443 harboring V27A, Q38R, D240G mutations in beta lactamase CTX-M-15 by broth microdilution method. It is filed as functional.
The test system of assay [26] is Escherichia coli. In words: Antimicrobial activity against Escherichia coli GB20 harboring V27A, Q38R, A77V, N114D, A140S, P167S, D288N mutations in beta lactamase CTX-M-1 by broth microdilution method. The assay is classed as functional.

Each structure is given as a SMILES string. In brackets after ≈: the same amount, converted by molar mass. A value given as a limit tells only on which side of the number the result lay.

`CO/N=C(\C(=O)N[C@@H]1C(=O)N2C(C(=O)O)=C(COC(N)=O)CS[C@H]12)c1ccco1` [CEFUROXIME]: the minimum inhibitory concentration (MIC) was 64 µg/mL (≈ 151 µM) in the assay on Escherichia coli [1]; 32 µg/mL (≈ 75.4 µM) in the assay with Escherichia coli [2]; 64 µg/mL (≈ 151 µM) in the assay on Escherichia coli [3]; not below 256 µg/mL in the assay with Escherichia coli [4]; 128 µg/mL (≈ 302 µM) with Escherichia coli [5]; not below 256 µg/mL against Escherichia coli [6].
`CO/N=C(\C(=O)N[C@@H]1C(=O)N2C(C(=O)O)=C(COC(C)=O)CS[C@H]12)c1csc(N)n1` [CEFOTAXIME]: the MIC is 4 µg/mL (≈ 8.78 µM) in the assay with Escherichia coli [1]; 1 µg/mL (≈ 2.2 µM) in the assay on Escherichia coli [2]; not below 256 µg/mL against Escherichia coli [7]; not below 256 µg/mL against Escherichia coli [8]; 1.5 µg/mL (≈ 3.29 µM) in the assay with Escherichia coli [9]; 3 µg/mL (≈ 6.59 µM) in the assay on Escherichia coli [10]. Also, the MIC with Escherichia coli [11] is 2 µg/mL (≈ 4.39 µM); against Escherichia coli [12], 2 µg/mL (≈ 4.39 µM); in the assay with Escherichia coli [3], 4 µg/mL (≈ 8.78 µM); in the assay on Escherichia coli [13] it was not below 256 µg/mL; with Escherichia coli [14], 256 µg/mL (≈ 562 µM); against Escherichia coli [15] it was 16 µg/mL (≈ 35.1 µM). Further, the minimum inhibitory concentration (MIC) against Escherichia coli [16] was 256 µg/mL (≈ 562 µM); against Escherichia coli [17], not below 256 µg/mL; in the assay on Escherichia coli [4] it was 256 µg/mL (≈ 562 µM); with Escherichia coli [5], 1 µg/mL (≈ 2.2 µM); in the assay on Escherichia coli [18], 64 µg/mL (≈ 141 µM); against Escherichia coli [19] it was 4 µg/mL (≈ 8.78 µM). The MIC against Escherichia coli [20] was 3 µg/mL (≈ 6.59 µM); against Escherichia coli [21] it was 128 µg/mL (≈ 281 µM); against Escherichia coli [22] it was not below 256 µg/mL; with Escherichia coli [23], 256 µg/mL (≈ 562 µM); in the assay on Escherichia coli [24], not below 256 µg/mL; in the assay with Escherichia coli [25] it was 128 µg/mL (≈ 281 µM). For the same compound, the MIC was 256 µg/mL (≈ 562 µM) in the assay with Escherichia coli [6] and 16 µg/mL (≈ 35.1 µM) with Escherichia coli [26].
Regarding `CO/N=C(\C(=O)N[C@@H]1C(=O)N2C(C(=O)[O-])=C(C[N+]3(C)CCCC3)CS[C@H]12)c1csc(N)n1` [CEFEPIME], the MIC worked out at 1 µg/mL (≈ 2.08 µM) against Escherichia coli [1]; 1 µg/mL (≈ 2.08 µM) with Escherichia coli [2]; 32 µg/mL (≈ 66.6 µM) with Escherichia coli [7]; 128 µg/mL (≈ 266 µM) with Escherichia coli [8]; 0.5 µg/mL (≈ 1.04 µM) in the assay with Escherichia coli [9]; 1.5 µg/mL (≈ 3.12 µM) against Escherichia coli [10]. Besides, the MIC with Escherichia coli [11] is 1 µg/mL (≈ 2.08 µM); against Escherichia coli [12], 1 µg/mL (≈ 2.08 µM); in the assay on Escherichia coli [3], 0.25 µg/mL (≈ 0.52 µM); in the assay with Escherichia coli [13] it was 128 µg/mL (≈ 266 µM); in the assay with Escherichia coli [14] it was 32 µg/mL (≈ 66.6 µM); with Escherichia coli [15] it was 4 µg/mL (≈ 8.32 µM). Further, the minimal inhibitory concentration (MIC) with Escherichia coli [16] was 4 µg/mL (≈ 8.32 µM); in the assay on Escherichia coli [17] it was 4 µg/mL (≈ 8.32 µM); in the assay with Escherichia coli [4], 32 µg/mL (≈ 66.6 µM); against Escherichia coli [5] it was 0.5 µg/mL (≈ 1.04 µM); with Escherichia coli [18], 4 µg/mL (≈ 8.32 µM); against Escherichia coli [19], less than 0.25 µg/mL. Further, the MIC against Escherichia coli [20] came to 1.5 µg/mL (≈ 3.12 µM); with Escherichia coli [21] it was 1.5 µg/mL (≈ 3.12 µM); against Escherichia coli [22], 4 µg/mL (≈ 8.32 µM); against Escherichia coli [23] it was 32 µg/mL (≈ 66.6 µM); with Escherichia coli [24], 8 µg/mL (≈ 16.6 µM); with Escherichia coli [25], 1 µg/mL (≈ 2.08 µM). The MIC against Escherichia coli [6] is 32 µg/mL (≈ 66.6 µM); with Escherichia coli [26], 4 µg/mL (≈ 8.32 µM).
As to `CC(C)(O/N=C(\C(=O)N[C@@H]1C(=O)N2C(C(=O)[O-])=C(C[n+]3ccccc3)CS[C@H]12)c1csc(N)n1)C(=O)O` [CEFTAZIDIME], the minimal inhibitory concentration (MIC) amounted to 64 µg/mL (≈ 117 µM) in the assay on Escherichia coli [1]; 32 µg/mL (≈ 58.5 µM) in the assay with Escherichia coli [2]; 8 µg/mL (≈ 14.6 µM) with Escherichia coli [7]; 8 µg/mL (≈ 14.6 µM) in the assay on Escherichia coli [8]; 8 µg/mL (≈ 14.6 µM) with Escherichia coli [9]; 0.5 µg/mL (≈ 0.915 µM) in the assay with Escherichia coli [10]. The MIC came to 16 µg/mL (≈ 29.3 µM) against Escherichia coli [11]; 0.5 µg/mL (≈ 0.915 µM) in the assay with Escherichia coli [12]; 32 µg/mL (≈ 58.5 µM) against Escherichia coli [3]; 4 µg/mL (≈ 7.32 µM) against Escherichia coli [13]; 1 µg/mL (≈ 1.83 µM) with Escherichia coli [14]; 256 µg/mL (≈ 468 µM) in the assay on Escherichia coli [15]. In addition, the MIC was determined as 2 µg/mL (≈ 3.66 µM) against Escherichia coli [16]; 2 µg/mL (≈ 3.66 µM) against Escherichia coli [17]; 1 µg/mL (≈ 1.83 µM) against Escherichia coli [4]; 32 µg/mL (≈ 58.5 µM) in the assay on Escherichia coli [5]; 2 µg/mL (≈ 3.66 µM) with Escherichia coli [18]; 4 µg/mL (≈ 7.32 µM) with Escherichia coli [19]. Besides, the MIC against Escherichia coli [20] amounted to 32 µg/mL (≈ 58.5 µM); against Escherichia coli [21] it was 1 µg/mL (≈ 1.83 µM); with Escherichia coli [22], 16 µg/mL (≈ 29.3 µM); with Escherichia coli [23], 1 µg/mL (≈ 1.83 µM); against Escherichia coli [24], 2 µg/mL (≈ 3.66 µM); against Escherichia coli [25] it was 2 µg/mL (≈ 3.66 µM). Moreover, the MIC was 1 µg/mL (≈ 1.83 µM) in the assay on Escherichia coli [6] and 256 µg/mL (≈ 468 µM) in the assay on Escherichia coli [26].
